Data taken from ChEMBL document CHEMBL1144043, “Second-generation aspirin and indomethacin prodrugs possessing an O(2)-(acetoxymethyl)-1-(2-carboxypyrrolidin-1-yl)diazenium-1,2-diolate nitric oxide donor moiety: design, synthesis, biological evaluation, and nitric oxide release studies” (J Med Chem, 2008).

Assays:
Rattus norvegicus [1] = experiment: Analgesic activity against sodium chloride-induced abdominal constriction in rat at 48 umol/kg, po after 60 mins; type: functional, Abdomen
Outline: (§1)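 4% NaCl-induced writhing (abdominal constriction) assay in rats after oral dosing; writhing inhibition scored at 30 and 60 min post-dose; reported as % inhibition, mean ± SEM, n = 4.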

[2] = Effect on nitric oxide release assessed as time required to detect more than 90% of NO/mol of compound by Sievers nitric oxide analyzer; type: functional
Outline: (§2)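 Porcine liver esterase (29 units, suspension in 3.2 M ammonium sulfate) in phosphate buffer (3 mL) at pH 8.0, 37 °C; compound injected as a DMSO solution. NO is swept by N2 to a chemiluminescence analyzer and AUC is quantified against a calibration curve. The time to more than 90% of theoretical NO is read graphically from time vs mol NO/min curves.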

Rattus norvegicus [3] = experiment: Toxicity in rat assessed as ulcer index at 0.08 mmol/kg, po after 6 hrs; type: organism-based; conditions: in vivo
Outline: (§3)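 Rats fasted 24 h (water allowed) were dosed orally in 1.7 mL 1% methylcellulose; vehicle controls received the same. Stomachs were removed 6 h later after CO2 euthanasia. Ulcer index is the summed ulcer length (mm) per stomach averaged over n = 4, given as mean ± SEM.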

Rattus norvegicus [4] = experiment: Antiinflammatory activity against carrageenan-induced foot paw edema in rat; type: functional
Outline: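 Carrageenan-induced rat paw edema after oral administration; ED50 taken as the dose lowering the inflammatory response by 50% in the group of animals (n = 4).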

[5] = Effect on nitric oxide release phosphate-buffered solution assessed as time required to detect about 50% of NO/mol of compound by Sievers nitric oxide analyzer; type: functional
Outline: (§4)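 Compound in DMSO injected into a sealed cell holding deoxygenated 0.1 M phosphate buffer (3 mL, pH 7.4) with 50 µM DTPA at 37 °C. NO is carried by N2 purge to a chemiluminescence analyzer, and AUC is converted with a calibration curve to mol NO/mol compound. The time to about 50% of theoretical NO is read graphically from time vs mol NO/min curves.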

Rattus norvegicus [6] = experiment: Analgesic activity against sodium chloride-induced abdominal constriction in rat at 48 umol/kg, po after 30 mins; type: functional, Abdomen; outline: as §1
[7] = Effect on nitric oxide release in phosphate-buffered solution in presence of porcine liver esterase by Sievers nitric oxide analyzer; type: functional; outline: as §2
[8] = Effect on nitric oxide release in phosphate-buffered solution at pH 7.4 by Sievers nitric oxide analyzer; type: functional; outline: as §4
Rattus norvegicus [9] = experiment: Toxicity in rat assessed as ulcer index at 1.38 mmol/kg, po after 6 hrs; type: organism-based; conditions: in vivo; outline: as §3
Rattus norvegicus [10] = experiment: Analgesic activity against sodium chloride-induced abdominal constriction in rat at 68 umol/kg, po after 60 mins; type: functional, Abdomen; outline: as §1
Rattus norvegicus [11] = experiment: Analgesic activity against sodium chloride-induced abdominal constriction in rat at 68 umol/kg, po after 30 mins; type: functional, Abdomen; outline: as §1
Rattus norvegicus [12] = experiment: Analgesic activity against sodium chloride-induced abdominal constriction in rat at 84 umol/kg, po after 30 mins; type: functional, Abdomen; outline: as §1
Rattus norvegicus [13] = experiment: Analgesic activity against sodium chloride-induced abdominal constriction in rat at 84 umol/kg, po after 60 mins; type: functional, Abdomen; outline: as §1
Rattus norvegicus [14] = experiment: Analgesic activity against sodium chloride-induced abdominal constriction in rat at 277 umol/kg, po after 60 mins; type: functional, Abdomen; outline: as §1
Rattus norvegicus [15] = experiment: Analgesic activity against sodium chloride-induced abdominal constriction in rat at 277 umol/kg, po after 30 mins; type: functional, Abdomen; outline: as §1

Row | Activity [7] | Structure (SMILES) | TIME [2] [h] | UI (Rattus norvegicus [3]) | ED50 (Rattus norvegicus [4]) [µmol/kg] | TIME [5] [h] | Activity [8] | UI (Rattus norvegicus [9]) | further results
1 | 1.8 | COc1ccc2c(c1)c(CC(=O)OCOC(=O)[C@@H]1CCCN1/[N+]([O-])=N/OCOC(C)=O)c(C)n2C(=O)c1ccc(Cl)cc1 | 0.0533 | 0 | 18.5 | 45 | 1.1 | – | Activity (Rattus norvegicus [1]): 61.5%; Activity (Rattus norvegicus [6]): 36.3%
2 | – | O=C(O)[C@@H]1CCCN1/[N+]([O-])=N/O | 0.0005 | – | – | – | 2 | – | –
3 | 1.9 | CC(=O)OCO/N=[N+](\[O-])N1CCC[C@H]1C(=O)OCOC(=O)c1ccccc1OC(C)=O | 0.04 | – | 314 | 43 | 1.1 | 0.75 | Activity (Rattus norvegicus [10]): 65.8%; Activity (Rattus norvegicus [11]): 24.6%
4 | – | COc1ccc2c(c1)c(CC(=O)O)c(C)n2C(=O)c1ccc(Cl)cc1 [INDOMETHACIN] | – | 64.5 | 11.8 | – | – | – | Activity (Rattus norvegicus [12]): 51.8%; Activity (Rattus norvegicus [13]): 67.6%
5 | – | CC(=O)Oc1ccccc1C(=O)O [ASPIRIN] | – | – | 710 | – | – | 51.4 | Activity (Rattus norvegicus [14]): 64.3%; Activity (Rattus norvegicus [15]): 56.5%
